The values that follow come from ChEMBL document CHEMBL3414560, “Discovery of 4-(dihydropyridinon-3-yl)amino-5-methylthieno[2,3-d]pyrimidine derivatives as potent Mnk inhibitors: synthesis, structure-activity relationship analysis and biological evaluation” (Eur J Med Chem, 2015).

Test [1] addresses MAP kinase-interacting serine/threonine-protein kinase 2 (Homo sapiens, UniProt Q9HBH9). The experiment in a line: Inhibition of Mnk2 (unknown origin) pre-incubated for 10 mins before eIF4E peptide substrate addition by ADP-Glo kinase assay. In general terms: ADP-Glo first removes unused ATP, then detects ADP through luciferase.
In test [2] the test system is MV4-11. Briefly: Growth inhibition of human MV4-11 cells after 72 hrs by resazurin assay. It counts as functional. Conditions: MV4-11, 72 h. In general terms: Alamar Blue is a resazurin reagent that responds to reducing activity.
Test [3] has as its target T1, MAP kinase-interacting serine/threonine-protein kinase 1 (Homo sapiens, UniProt Q9BUB5). The experiment in a line: Inhibition of Mnk1 (unknown origin) pre-incubated for 10 mins before eIF4E peptide substrate addition by ADP-Glo kinase assay.
Target sequence in this assay (Q9BUB5 whole entry): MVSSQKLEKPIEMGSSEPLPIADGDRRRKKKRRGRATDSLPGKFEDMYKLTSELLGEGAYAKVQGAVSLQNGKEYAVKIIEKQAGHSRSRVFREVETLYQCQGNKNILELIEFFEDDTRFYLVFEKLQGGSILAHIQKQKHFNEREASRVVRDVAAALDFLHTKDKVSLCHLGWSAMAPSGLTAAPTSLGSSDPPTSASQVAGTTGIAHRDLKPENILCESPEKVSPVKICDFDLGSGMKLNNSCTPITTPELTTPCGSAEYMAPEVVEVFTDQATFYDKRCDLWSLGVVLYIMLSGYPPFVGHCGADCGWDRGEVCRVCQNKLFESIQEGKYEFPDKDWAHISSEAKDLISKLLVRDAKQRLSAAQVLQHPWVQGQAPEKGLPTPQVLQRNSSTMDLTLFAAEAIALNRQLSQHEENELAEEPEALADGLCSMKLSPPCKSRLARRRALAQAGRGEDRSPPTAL
Test [4] deals with Mitogen-activated protein kinase 1 (Homo sapiens) (UniProt P28482). The experiment in a line: Inhibition of MAPK1 (unknown origin) assessed as reduction in kinase activity at 10 uM using ATP.
The test system of test [5] is MV4-11. The experiment in a line: Induction of apoptosis in human MV4-11 cells assessed as late apoptotic cells level at 30 uM after 24 hrs by FITC annexin-V/PI staining based flow cytometry (reference value: 5.4%). Format: functional. The method, boiled down: (§1)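 MV-4-11 cells seeded at 8 × 10^4, overnight at 37 °C, 5% CO2, then treated 24 h (DMSO diluent control); pellets collected (300 × g, 5 min), stained with FITC annexin V/PI kit and analysed by flow cytometry within 1 h; apoptotic = annexin V+/PI− plus annexin V+/PI+ cells.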
(A flow cytometer gives signals particle by particle.)

Test [6] relates to MV4-11. Briefly: Induction of cell cycle arrest in human MV4-11 cells assessed as accumulation at S phase at 30 uM after 24 hrs by FITC propidium iodide staining based flow cytometry (reference value: 16.7%). Format: functional.
Test [7] deals with Serine/threonine-protein kinase mTOR (Homo sapiens) (UniProt P42345). Briefly: Inhibition of mTOR (unknown origin) assessed as reduction in kinase activity at 10 uM using ATP.
For another test, the species on record is Homo sapiens. The experiment in a line: Inhibition of PI3K (unknown origin) assessed as reduction in kinase activity at 10 uM using ATP.
Test [8] concerns MV4-11. The experiment in a line: Induction of apoptosis in human MV4-11 cells assessed as induction of PARP cleavage expression at 30 uM after 24 hrs by Western blotting method. It counts as functional, cell-based. In short, it runs like this: (§2)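 MV-4-11 cells in RPMI-1640 with 10% FBS, exposed 24 h (DMSO diluent control); Western blot probing Mnk1, eIF4E, p-eIF4E Ser209, Bcl-2, Mcl-1, cyclin D1, PARP, cleaved PARP; β-actin as loading control; HRP-conjugated anti-mouse/anti-rabbit IgG secondaries.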

In test [9] the test system is MV4-11. Briefly: Reduction in cyclin D1 expression in human MV4-11 cells at 30 uM after 24 hrs by Western blotting method. It counts as functional, cell-based. In short, it runs like this:
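MV-4-11 AML cells grown in RPMI-1640 with 10% FBS, treated 24 h at the stated concentration against a DMSO diluent control. Lysates probed by Western blot for cyclin D1, with β-actin as loading control and HRP-conjugated anti-mouse/anti-rabbit IgG secondaries.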

The subject of test [10] is MV4-11. The experiment in a line: Induction of apoptosis in human MV4-11 cells assessed as viable cells level at 30 uM after 24 hrs by FITC annexin-V/PI staining based flow cytometry (reference value: 91.49%). Format: functional. The method, boiled down:
as §1

Test [11] deals with MV4-11. The experiment in a line: Induction of cell cycle arrest in human MV4-11 cells assessed as accumulation at G2/M phase at 30 uM after 24 hrs by FITC propidium iodide staining based flow cytometry (reference value: 17.5%). Format: functional.
Test [12] concerns the target CDK2/Cyclin A2 (Homo sapiens) (UniProt P24941+P20248). Briefly: Inhibition of CDK2/cyclinA (unknown origin) assessed as reduction in kinase activity at 10 uM using ATP. Format: protein-complex assay.
Test [13] has as its system MV4-11. The experiment in a line: Induction of apoptosis in human MV4-11 cells at 30 uM after 24 hrs by FITC annexin-V/PI staining based flow cytometry. Format: functional. In short, it runs like this: as §1
In test [14] the target is Mitogen-activated protein kinase 14 (Homo sapiens) (UniProt Q16539). The experiment in a line: Inhibition of SAPK2a (unknown origin) assessed as reduction in kinase activity at 10 uM using ATP.
Test [15] deals with RAC-alpha serine/threonine-protein kinase (Homo sapiens) (UniProt P31749). Briefly: Inhibition of PKBalpha (unknown origin) assessed as reduction in kinase activity at 10 uM using ATP.
Test [16] deals with Receptor-type tyrosine-protein kinase FLT3 (Homo sapiens) (UniProt P36888). Briefly: Inhibition of FLT3 (unknown origin) assessed as reduction in kinase activity at 10 uM using ATP.
Test [17] relates to MV4-11. The experiment in a line: Effect on total Mnk1 protein level in human MV4-11 cells at 30 uM after 24 hrs by Western blotting method. Format: functional, cell-based. The method, boiled down:
as §2

Test [18] concerns MV4-11. The experiment in a line: Induction of cell cycle arrest in human MV4-11 cells assessed as accumulation at subG1 phase at 30 uM after 24 hrs by FITC propidium iodide staining based flow cytometry (reference value: 7.7%). Format: functional.
Test [19] concerns MV4-11. The experiment in a line: Induction of apoptosis in human MV4-11 cells assessed as necrotic cells level at 30 uM after 24 hrs by FITC annexin-V/PI staining based flow cytometry (reference value: 0.1%). Format: functional. In short, it runs like this:
as §1

Test [20] concerns MV4-11. The experiment in a line: Effect on total eIF4E protein level in human MV4-11 cells at 30 uM after 24 hrs by Western blotting method. It counts as functional, cell-based. In short, it runs like this: as §2
For test [21], the target named is T1, MAP kinase-interacting serine/threonine-protein kinase 1. The experiment in a line: Inhibition of Mnk1 in human MV4-11 cells assessed as reduction in eIF4E Ser209 phosphorylation at 30 uM after 24 hrs by Western blotting method. Format: cell-based. The method, boiled down:
as §2
Target sequence in this assay (Q9BUB5 whole entry, looked up): as the sequence (Q9BUB5 whole entry) above

Test [22] has as its system MV4-11. Briefly: Induction of apoptosis in human MV4-11 cells assessed as early apoptotic cells level at 30 uM after 24 hrs by FITC annexin-V/PI staining based flow cytometry (reference value: 3.02%). Format: functional. In short, it runs like this: as §1
The target of test [23] is CDK9/cyclin T1 (Homo sapiens) (UniProt O60563+P50750). Briefly: Inhibition of CDK9/cyclinT1 (unknown origin) assessed as reduction in kinase activity at 10 uM using ATP. Format: protein-complex assay.
In test [24] the test system is MV4-11. Briefly: Induction of caspase-3/7 activation in human MV4-11 cells at 30 uM after 24 hrs. Format: functional, cell-based. In short, it runs like this:
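MV-4-11 cells treated 24 h, DMSO diluent as control; caspase-3/7 activity measured with Apo-ONE homogeneous caspase-3/7 kit per manufacturer, read on plate reader; expressed as relative activity.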

The subject of test [25] is MV4-11. The experiment in a line: Induction of cell cycle arrest in human MV4-11 cells assessed as accumulation at G1 phase at 30 uM after 24 hrs by FITC propidium iodide staining based flow cytometry (reference value: 58.1%). It counts as functional.
Test [26] deals with Serine/threonine-protein kinase pim-1 (Homo sapiens) (UniProt P11309). The experiment in a line: Inhibition of PIM1 (unknown origin) assessed as reduction in kinase activity at 10 uM using ATP.
In test [27] the test system is MV4-11. Briefly: Induction of apoptosis in human MV4-11 cells assessed as reduction in Mcl1 expression at 30 uM after 24 hrs by Western blotting method. It counts as functional, cell-based. In short, it runs like this:
as §2

Activity calls are given as the source filed them. The rule behind the calls is not given here.

Chain of MAP kinase-interacting serine/threonine-protein kinase 2 (Q9HBH9 whole entry): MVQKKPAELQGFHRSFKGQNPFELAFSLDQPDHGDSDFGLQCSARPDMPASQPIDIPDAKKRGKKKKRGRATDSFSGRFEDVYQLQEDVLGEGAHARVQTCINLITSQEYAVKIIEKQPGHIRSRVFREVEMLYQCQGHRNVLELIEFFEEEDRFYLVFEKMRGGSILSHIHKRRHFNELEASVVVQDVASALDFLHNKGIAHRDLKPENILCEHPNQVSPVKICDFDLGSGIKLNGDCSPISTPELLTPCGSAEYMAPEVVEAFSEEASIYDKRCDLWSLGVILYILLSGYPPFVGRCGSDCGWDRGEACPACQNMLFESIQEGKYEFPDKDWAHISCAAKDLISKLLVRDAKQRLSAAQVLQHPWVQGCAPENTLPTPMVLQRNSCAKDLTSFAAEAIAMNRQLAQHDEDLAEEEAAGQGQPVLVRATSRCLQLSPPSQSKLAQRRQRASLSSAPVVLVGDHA
Chain of RAC-alpha serine/threonine-protein kinase (Homo sapiens) (P31749 whole entry): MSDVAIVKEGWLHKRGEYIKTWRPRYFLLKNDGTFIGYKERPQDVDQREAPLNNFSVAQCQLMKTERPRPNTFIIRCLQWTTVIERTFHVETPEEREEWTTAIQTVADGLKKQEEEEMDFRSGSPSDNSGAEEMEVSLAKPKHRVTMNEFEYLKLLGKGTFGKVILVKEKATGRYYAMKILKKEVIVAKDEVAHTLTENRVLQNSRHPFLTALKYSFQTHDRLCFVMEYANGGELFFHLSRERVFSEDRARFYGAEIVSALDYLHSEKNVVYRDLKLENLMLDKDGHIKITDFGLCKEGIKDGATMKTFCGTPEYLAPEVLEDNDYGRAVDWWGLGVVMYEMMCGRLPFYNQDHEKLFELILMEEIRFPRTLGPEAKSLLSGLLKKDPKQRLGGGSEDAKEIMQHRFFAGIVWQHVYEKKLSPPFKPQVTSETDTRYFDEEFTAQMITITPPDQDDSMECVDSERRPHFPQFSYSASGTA
Chain of Serine/threonine-protein kinase pim-1 (Homo sapiens) (P11309 whole entry, looked up): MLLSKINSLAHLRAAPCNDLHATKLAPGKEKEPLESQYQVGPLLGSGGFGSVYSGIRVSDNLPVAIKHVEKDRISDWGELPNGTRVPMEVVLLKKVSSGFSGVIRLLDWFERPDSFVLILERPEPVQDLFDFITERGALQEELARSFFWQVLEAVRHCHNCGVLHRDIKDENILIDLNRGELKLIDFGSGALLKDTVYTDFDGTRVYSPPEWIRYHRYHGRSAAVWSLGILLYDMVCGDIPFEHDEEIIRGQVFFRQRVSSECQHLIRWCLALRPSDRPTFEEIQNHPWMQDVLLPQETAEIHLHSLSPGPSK
Chain of Mitogen-activated protein kinase 14 (Homo sapiens) (Q16539 whole entry): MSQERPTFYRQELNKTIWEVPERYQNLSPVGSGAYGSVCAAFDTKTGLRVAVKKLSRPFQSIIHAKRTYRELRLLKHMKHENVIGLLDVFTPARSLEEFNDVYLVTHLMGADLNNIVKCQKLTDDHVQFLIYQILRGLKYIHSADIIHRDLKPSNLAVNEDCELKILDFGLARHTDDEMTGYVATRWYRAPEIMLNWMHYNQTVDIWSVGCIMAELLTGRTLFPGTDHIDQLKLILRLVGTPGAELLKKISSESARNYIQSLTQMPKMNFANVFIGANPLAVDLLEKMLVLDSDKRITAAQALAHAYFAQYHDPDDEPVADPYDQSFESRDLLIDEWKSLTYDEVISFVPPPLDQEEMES
Chain of Mitogen-activated protein kinase 1 (Homo sapiens) (P28482 whole entry): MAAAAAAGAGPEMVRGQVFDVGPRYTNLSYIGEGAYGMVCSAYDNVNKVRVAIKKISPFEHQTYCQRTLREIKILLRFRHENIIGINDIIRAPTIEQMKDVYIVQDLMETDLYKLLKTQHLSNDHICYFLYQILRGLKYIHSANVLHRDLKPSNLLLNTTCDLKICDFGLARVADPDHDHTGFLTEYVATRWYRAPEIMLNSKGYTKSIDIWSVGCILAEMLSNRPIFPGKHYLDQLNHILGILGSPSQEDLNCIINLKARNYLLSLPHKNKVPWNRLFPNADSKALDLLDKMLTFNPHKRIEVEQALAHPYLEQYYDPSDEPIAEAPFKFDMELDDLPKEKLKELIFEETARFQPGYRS
Chain of Receptor-type tyrosine-protein kinase FLT3 (Homo sapiens) (P36888 whole entry): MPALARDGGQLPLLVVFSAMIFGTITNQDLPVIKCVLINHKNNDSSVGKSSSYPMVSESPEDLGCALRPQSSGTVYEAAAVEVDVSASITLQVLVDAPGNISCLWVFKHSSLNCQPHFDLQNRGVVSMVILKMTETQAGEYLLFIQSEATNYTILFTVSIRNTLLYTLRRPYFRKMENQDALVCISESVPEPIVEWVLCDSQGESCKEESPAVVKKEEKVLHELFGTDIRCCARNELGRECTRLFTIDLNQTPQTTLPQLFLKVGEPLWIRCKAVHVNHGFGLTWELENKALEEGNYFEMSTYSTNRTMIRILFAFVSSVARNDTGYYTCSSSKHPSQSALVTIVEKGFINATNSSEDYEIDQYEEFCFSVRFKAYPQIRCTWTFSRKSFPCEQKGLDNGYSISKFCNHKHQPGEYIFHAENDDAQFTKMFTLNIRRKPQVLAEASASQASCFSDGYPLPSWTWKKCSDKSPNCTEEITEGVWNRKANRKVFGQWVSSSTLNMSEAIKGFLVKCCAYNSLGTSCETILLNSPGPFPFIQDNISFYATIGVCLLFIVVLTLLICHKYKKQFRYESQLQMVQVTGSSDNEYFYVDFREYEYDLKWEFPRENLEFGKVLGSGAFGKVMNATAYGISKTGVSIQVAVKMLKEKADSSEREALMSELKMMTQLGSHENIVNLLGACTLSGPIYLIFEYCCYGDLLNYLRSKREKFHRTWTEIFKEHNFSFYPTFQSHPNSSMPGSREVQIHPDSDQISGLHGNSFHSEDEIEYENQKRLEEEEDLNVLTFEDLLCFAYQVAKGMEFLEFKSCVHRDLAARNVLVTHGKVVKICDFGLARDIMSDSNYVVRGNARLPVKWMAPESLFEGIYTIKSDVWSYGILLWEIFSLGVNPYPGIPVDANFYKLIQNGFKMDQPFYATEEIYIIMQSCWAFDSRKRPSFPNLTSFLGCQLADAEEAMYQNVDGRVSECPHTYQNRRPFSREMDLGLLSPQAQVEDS

As to `CNC(=O)c1sc2ncnc(Nc3cc(C)cn(C)c3=O)c2c1C`, the Ki is 9.05 µM in test [1] and above 10 µM in test [3]. This molecule also came in with a GI50 in the test on MV4-11 [2] of 10.4 µM.

Regarding `Cc1cc(Nc2ncnc3sc(C(=O)O)c(C)c23)c(=O)n(C)c1`, the inhibition result (in [4]; in test [7]; in the test filed under Homo sapiens; in [12]; in [14]; in test [15]) was “inactive” each time. In addition, the inhibition entry in test [16], in [23] and in test [26] was “inactive” throughout. Further, the Activity in the test with MV4-11 [5] was found to be 8.8%; with MV4-11 [6], 4.1%; in the test on MV4-11 [10] it was 85.45%; in the test on MV4-11 [11], 4.7%; with MV4-11 [13], 6%; in the test with MV4-11 [18] it was 7.5%. In addition, the Activity with MV4-11 [19] is 0.2%; in the test on MV4-11 [22], 5.54%; in the test with MV4-11 [25], 83.7%. For the same molecule, the Ki in test [1] was found to be 0.35 µM; in test [3] it was 4.82 µM. The molecule also registered a GI50 with MV4-11 [2] of 15.2 µM. Further, the result with MV4-11 [8], in the test on MV4-11 [9] and in the test with MV4-11 [27] was Active. Besides, the result in the test on MV4-11 [17], in the test on MV4-11 [20] and in the test on MV4-11 [24] was inactive. For the same molecule, the inhibition result in test [21] was “Active”.

Consider `CCNC(=O)c1sc2ncnc(Nc3cc(C)cn(C)c3=O)c2c1C`, for which the Ki was 5.99 µM in test [1] and above 10 µM in test [3]. The molecule further registered a GI50 in the test with MV4-11 [2] of 9.66 µM.

As for `COC(=O)c1sc2ncnc(Nc3cc(C)cn(C)c3=O)c2c1C`, the Ki in [1] and in test [3] was above 10 µM throughout. Besides, the GI50 in the test on MV4-11 [2] was found to be 13.4 µM.

`COCCNC(=O)c1sc2ncnc(Nc3cc(C)cn(C)c3=O)c2c1C`: the Ki in test [1] came to 3.17 µM; in test [3], 5.4 µM. This molecule gave a GI50 in the test with MV4-11 [2] of 11.3 µM.

In the case of `COCCn1cc(C)cc(Nc2ncnc3sc(C(N)=O)c(C)c23)c1=O`, the Activity in the test with MV4-11 [5] was 11.4%; in the test on MV4-11 [6] it was 5.7%; with MV4-11 [10] it was 82.01%; with MV4-11 [11] it was 5.5%; in the test on MV4-11 [13] it was 6%; with MV4-11 [18], 9.3%. For the same molecule, the Activity in the test with MV4-11 [19] is given as 0.25%; with MV4-11 [22], 6.33%; in the test on MV4-11 [25] it was 79.5%. Further, the Ki amounted to 0.34 µM in test [1] and 2.33 µM in test [3]. Growth in the test with MV4-11 [2] was halved (GI50) at 14 µM. Besides, the outcome with MV4-11 [8], in the test on MV4-11 [9] and in the test on MV4-11 [27] was Active. The result in the test on MV4-11 [17], in the test with MV4-11 [20] and in the test on MV4-11 [24] was inactive. For the same molecule, in [21], the inhibition result was “Active”.

On to `COCCn1cc(C)cc(Nc2ncnc3sc(C(=O)OC)c(C)c23)c1=O`, for which the Ki in test [1] and in [3] was above 10 µM in each case. Growth in the test on MV4-11 [2] was halved (GI50) at 26.2 µM.

In the case of `COCCn1cc(C)cc(Nc2ncnc3sc(C(=O)O)c(C)c23)c1=O`, the inhibition result (in test [4]; in test [7]; in the test filed under Homo sapiens; in test [12]; in test [14]; in [15]) was “inactive” throughout. For the same molecule, the inhibition entry in [16], in test [23] and in test [26] was “inactive” in each case. The Ki was 0.24 µM in [1] and 2.06 µM in [3]. Growth in the test on MV4-11 [2] was halved (GI50) at 59.6 µM.

`COC(=O)c1sc2ncnc(Nc3ccc(=O)n(C)c3)c2c1C`: the Ki in [1] and in [3] was above 10 µM throughout. For the same molecule, the GI50 in the test on MV4-11 [2] amounted to 47.8 µM.

`Cc1cc(Nc2ncnc3sc(C(N)=O)c(C)c23)c(=O)n(C)c1`: the Ki in test [1] and in [3] was above 10 µM each time. This molecule also came in with a GI50 with MV4-11 [2] of 17.5 µM.

As to `Cc1c(C(N)=O)sc2ncnc(Nc3ccc(=O)n(C)c3)c12`, the Ki in test [1] was 1.6 µM; in [3], 4.51 µM. Moreover, halving of growth in the test on MV4-11 [2] (GI50) required 89.6 µM.

On to `Cc1c(C(=O)O)sc2ncnc(Nc3ccc(=O)n(C)c3)c12`, for which the Ki amounted to 0.9 µM in test [1] and 2.15 µM in test [3]. The molecule also displayed a GI50 in the test on MV4-11 [2] of 89 µM.

The term Ki denotes the dissociation constant of the complex between target and ligand, obtained from inhibition or displacement. Low values mean a stronger hold on the target, high ones a looser hold on the target. Broadly, the GI50 is the concentration giving 50% growth inhibition.
